Among the data in ChEMBL document CHEMBL1157020, “Antihyperglycemic activity of naphthylchalcones” (2010) are Activity values, retold here.

Assay [1] deals with Rattus norvegicus. The assay can be described thus: Antidiabetic activity in hyperglycemic normal Wistar rat assessed as reduction of serum glucose level at 10 mg/kg, po after 30 mins by glucose oxidase method relative to control. Type of assay: functional. More on the design: scale not given: the % may be the effect or the level left. The procedure, abridged: (§1)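 Male Wistar rats (180–210 g), fasted 16 h, given glucose 4 g/kg (8.9 M) plus compound 10 mg/kg in corn oil by oral gavage (0.5 mL); vehicle-treated and glucose-only controls. Tail-vein blood centrifuged, serum glucose by glucose oxidase before and at 15, 30, 60, 180 min. Lowering expressed versus hyperglycemic control; mean ± S.E.M., n = 8.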

For assay [2], the system named is Rattus norvegicus. Nature of the assay: Antidiabetic activity in hyperglycemic normal Wistar rat assessed as reduction of serum glucose level at 10 mg/kg, po after 15 mins by glucose oxidase method relative to control. The class given is functional. More on the design: scale not given: the % may be the effect or the level left. The procedure, abridged: as §1
Assay [3] concerns Rattus norvegicus. The assay can be described thus: Antidiabetic activity in hyperglycemic normal Wistar rat assessed as reduction of serum glucose level at 10 mg/kg, po after 60 mins by glucose oxidase method relative to control. Type of assay: functional. More on the design: scale not given: the % may be the effect or the level left. The procedure, abridged: as §1
In assay [4] the test system is Rattus norvegicus. Nature of the assay: Antidiabetic activity in hyperglycemic normal Wistar rat assessed as potentiation of glucose-induced serum insulin level at 10 mg/kg, po after 30 mins by ELISA relative control. The class given is functional. The procedure, abridged: (§2)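 Male Wistar rats (180–210 g), fasted 16 h, orally loaded with glucose 4 g/kg plus compound 10 mg/kg in corn oil by gavage; euglycemic and hyperglycemic control groups. Serum insulin by rat insulin ELISA (range 0.2–10 ng/mL; intra/inter-assay CV 3.22/6.95), absorbance 450 nm against standard curve. Increase versus hyperglycemic control at matched times; mean ± SEM, n = 8.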
In general terms: In an ELISA, binding on a coated surface is turned into a signal by an enzyme label.

Assay [5] has as its system Rattus norvegicus. The assay can be described thus: Antidiabetic activity in hyperglycemic normal Wistar rat assessed as potentiation of glucose-induced serum insulin level at 10 mg/kg, po after 60 mins by ELISA relative control. Type of assay: functional. The procedure, abridged: as §2
Assay [6] relates to Rattus norvegicus. Nature of the assay: Antidiabetic activity in hyperglycemic normal Wistar rat assessed as potentiation of glucose-induced serum insulin level at 10 mg/kg, po by ELISA relative control. More on the design: dose 10 mg/kg. Type of assay: functional, organism-based. The procedure, abridged:
as §2

Assay [7] deals with Rattus norvegicus. The assay can be described thus: Antidiabetic activity in hyperglycemic normal Wistar rat assessed as reduction of serum glucose level at 10 mg/kg, po up to 180 mins by glucose oxidase method. Further details: dose 10 mg/kg. Type of assay: functional, organism-based. The procedure, abridged:
as §1

Calls of active or inactive are those of the source. No cut-off for these calls is given here.

As to `O=C(/C=C/c1ccc2ccccc2c1)c1ccc([N+](=O)[O-])cc1`, the Activity in the assay with Rattus norvegicus [1] was 25%; in the assay with Rattus norvegicus [2], 22%; in the assay on Rattus norvegicus [3], 19%; in the assay on Rattus norvegicus [4] it was 27%; in the assay on Rattus norvegicus [5], 104%; in the assay with Rattus norvegicus [6], “Dose-dependent effect”.

In the case of `O=C(/C=C/c1ccc2ccccc2c1)c1cccc([N+](=O)[O-])c1`, the Activity in the assay on Rattus norvegicus [1] came to 25%; in the assay with Rattus norvegicus [2], 24%; in the assay on Rattus norvegicus [3], 14%.

On to `O=C(/C=C/c1cccc2ccccc12)c1cccc([N+](=O)[O-])c1`, for which the Activity with Rattus norvegicus [1] was 32%; with Rattus norvegicus [2], 18%.

`O=C(/C=C/c1ccc([N+](=O)[O-])cc1)c1ccc2ccccc2c1`: the result in the assay on Rattus norvegicus [7] was inactive.

On to `O=C(/C=C/c1ccc2ccccc2c1)c1ccccc1[N+](=O)[O-]`, for which the result in the assay on Rattus norvegicus [7] was inactive.

With `O=C(/C=C/c1cccc2ccccc12)c1ccc([N+](=O)[O-])cc1`, the Activity in the assay on Rattus norvegicus [1] is 21%; in the assay on Rattus norvegicus [2], 17%.

For the molecule `O=C(/C=C/c1ccc2ccccc2c1)c1ccc2ccccc2c1`, the outcome in the assay with Rattus norvegicus [7] was inactive.

Consider `O=C(/C=C/c1cccc([N+](=O)[O-])c1)c1ccc2ccccc2c1`, for which the outcome in the assay on Rattus norvegicus [7] was Active. For the same molecule, the Activity with Rattus norvegicus [4] is 48%; in the assay on Rattus norvegicus [5] it was 88%; in the assay on Rattus norvegicus [6] it was “Dose-dependent effect”.

Consider `O=C(/C=C/c1ccc2ccccc2c1)c1ccccc1`, for which, in the assay on Rattus norvegicus [7], the outcome was inactive.
